The values below come from PubChem BioAssay.

The term inhibition denotes the change of the read-out against control, counted positive when it falls.

The target of assay [1] is Galanin receptor type 2 (Homo sapiens) (UniProt O43603). Put plainly: blockers of human galanin receptor 2 – cell-based, confirmation (AID 866; in the data active = inhibition above about 27%;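 also: cells stimulated with galanin at about its EC80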). The conditions noted are these: GALR2-expressing cells, antagonist mode, at 4 µM, active compounds read high.
The nature of assay [2]: nonspecific BLA reporter inhibition – CHO NFAT-bla cells, FRET readout, counter-screen for GALR2 antagonist project, confirmation (AID 867).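 Also: 0% = 500 nM thapsigargin stimulated wells and 100% = unstimulated BSA only wells.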 The conditions noted are these: beta-lactamase FRET, thapsigargin-stimulated, at 4.2 µM, active compounds read high. Background: The purpose of a counterscreen is to sort out artefacts and off-target activity.
The test system of assay [3] is DAF-12 nuclear receptor (Heterodera glycines), GAL4-LBD fusion. Put plainly: hgDAF-12 GAL4 fusion reporter activation, retest – cell-based, luminescence, HEK293, GAL4-LBD fusion, confirmation (AID 743050;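 active = mean activation over triplicate wells above the hit cutoff derived from the earlier primary screen, cut at about 11% in these data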;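 also: 0% = DMSO low control and 100% = 2 mM sodium butyrate high control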). The conditions noted are these: HEK293 GAL4-hgDAF12 luciferase reporter, agonist mode; at 6.8 µM; active compounds read high; percent of butyrate response. On the technique in general: In a reporter assay the amount or activity of a reporter protein is the signal.

The target of assay [4] is Oxysterols receptor LXR-beta (Homo sapiens) (UniProt P55055). Put plainly: nonspecific reporter activation via LXR – cell-based, luminescence, HEK293, H. glycines campaign, counter-screen for hgDAF-12 agonist project, confirmation (AID 743051;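 active = mean activation of the triplicate above a set limit carried over from the primary screen, none filed active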). The conditions noted are these: HEK293 Gal4-LXR luciferase reporter, 24 h; at 6.8 µM; active compounds read high. In a few lines: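 Test system – Gal4-LXR luciferase reporter HEK293 cells · Dosing – single nominal test compound dose of 6.8 µM · Times – 24 h compound exposure at 37 °C, 5% CO2 · Detection – luciferase luminescence · Evaluation – % activation versus DMSO and positive controls · Benchmarks – DMSO low control · Repeats – triplicate wells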

The list shows a part of the results. Unmarked numbers belong to inactive results. Calls of active or inactive are those of the source.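 The calls were made as follows, unless noted: active = inhibition above the mean inhibition across tested compounds plus 3 SD (cut at about 27% in these data); inactive = the rest.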

Oxysterols receptor LXR-beta (Homo sapiens), sequence (P55055 whole entry, looked up, the tested form may be a part): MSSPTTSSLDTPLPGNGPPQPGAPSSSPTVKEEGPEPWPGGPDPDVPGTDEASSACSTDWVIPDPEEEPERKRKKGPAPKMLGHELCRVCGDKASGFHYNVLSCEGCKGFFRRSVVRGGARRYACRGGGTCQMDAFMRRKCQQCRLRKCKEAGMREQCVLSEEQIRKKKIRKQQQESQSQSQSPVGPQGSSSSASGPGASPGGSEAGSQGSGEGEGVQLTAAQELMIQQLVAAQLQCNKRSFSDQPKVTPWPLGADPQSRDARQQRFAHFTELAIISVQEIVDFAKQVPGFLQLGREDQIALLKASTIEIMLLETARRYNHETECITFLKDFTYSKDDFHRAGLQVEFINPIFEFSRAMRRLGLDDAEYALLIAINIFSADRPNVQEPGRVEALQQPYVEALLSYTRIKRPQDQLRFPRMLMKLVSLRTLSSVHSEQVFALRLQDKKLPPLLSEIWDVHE
Galanin receptor type 2 (Homo sapiens), sequence (O43603 whole entry, looked up): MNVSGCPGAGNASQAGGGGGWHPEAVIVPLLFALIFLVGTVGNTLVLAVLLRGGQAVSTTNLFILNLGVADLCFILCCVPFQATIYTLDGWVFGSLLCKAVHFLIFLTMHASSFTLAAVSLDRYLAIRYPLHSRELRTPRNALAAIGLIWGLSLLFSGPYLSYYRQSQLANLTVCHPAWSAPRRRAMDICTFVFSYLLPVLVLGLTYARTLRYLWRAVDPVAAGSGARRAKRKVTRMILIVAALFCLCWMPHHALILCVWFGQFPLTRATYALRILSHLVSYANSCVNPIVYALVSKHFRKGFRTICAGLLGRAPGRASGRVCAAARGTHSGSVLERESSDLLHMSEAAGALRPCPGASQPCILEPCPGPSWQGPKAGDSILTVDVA

As to `c1ccc(-c2nnc(SCc3nc4ccccc4[nH]3)o2)cc1`, the figures for the inhibition in assay [1] and in assay [2] were 13.7% and 5.82%, respectively.
On to `COc1ccc(NC(=S)N2N=CCC2c2ccccc2)cc1` (stereo not drawn), for which the activation in assay [3] was 13.8% (active); in assay [4] it was 0.76%.
For `FC(F)(F)c1cnc(Oc2ccccc2-c2nnc(-c3ccc(Cl)cc3)o2)c(Cl)c1`, the inhibition in assay [1] was 3.44%; in assay [2] it was 8.76%.
Consider `N#CC1(Nc2ccc(-c3ccc(Cl)cc3)cc2)CCCC1`, for which the figures for the activation in assay [3] and in assay [4] were 8.29% and 0.34%, respectively.
